Data from ChEMBL document CHEMBL1141231, “Discovery and development of a new class of potent, selective, orally active oxytocin receptor antagonists” (J Med Chem, 2005).

Key:
[1] = Oral bioavailability in rat; assay type: ADME, organism-based; conditions: in vivo
[2] = target: T1, Oxytocin receptor (Homo sapiens, UniProt P30559); test: Inhibitory activity against human Oxytocin induced intracellular Calcium mobilization in human Oxytocin receptor transfected HEK293-EBNA cells; assay type: functional, cell-based
T1 sequence (P30559 whole entry): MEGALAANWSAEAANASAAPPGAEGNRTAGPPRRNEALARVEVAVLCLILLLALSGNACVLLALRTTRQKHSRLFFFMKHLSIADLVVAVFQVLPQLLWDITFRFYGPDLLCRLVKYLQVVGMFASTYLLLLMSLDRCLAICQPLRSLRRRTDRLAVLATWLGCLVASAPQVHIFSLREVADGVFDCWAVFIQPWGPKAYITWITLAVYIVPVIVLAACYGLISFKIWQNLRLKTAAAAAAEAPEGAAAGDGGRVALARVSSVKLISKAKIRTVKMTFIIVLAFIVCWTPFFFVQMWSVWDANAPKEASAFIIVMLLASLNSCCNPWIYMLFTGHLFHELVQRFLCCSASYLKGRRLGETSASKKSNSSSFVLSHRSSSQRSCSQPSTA

[3] = target: T2, Oxytocin receptor (Rattus norvegicus, UniProt P70536); test: Displacement of [125I]OVTA antagonist from rat oxytocin receptor expressed in HEK293-EBNA cells; assay type: cell-based
T2 sequence (P70536 whole entry): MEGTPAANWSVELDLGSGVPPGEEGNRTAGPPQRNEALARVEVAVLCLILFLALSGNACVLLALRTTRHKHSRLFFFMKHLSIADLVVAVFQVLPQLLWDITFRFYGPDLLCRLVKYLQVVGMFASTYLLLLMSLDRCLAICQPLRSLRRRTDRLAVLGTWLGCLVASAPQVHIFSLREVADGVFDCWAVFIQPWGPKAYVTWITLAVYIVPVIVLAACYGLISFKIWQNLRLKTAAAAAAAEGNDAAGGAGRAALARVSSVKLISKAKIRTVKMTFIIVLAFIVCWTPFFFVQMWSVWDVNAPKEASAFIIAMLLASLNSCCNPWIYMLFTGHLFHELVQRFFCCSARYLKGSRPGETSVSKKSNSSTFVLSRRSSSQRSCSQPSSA

[4] = Solubility in aqueous medium; assay type: physicochemical; conditions: aqueous medium; read-out: Solubility
[5] = target: Vasopressin V1a receptor (Homo sapiens, UniProt P37288); test: Displacement of [125I]LVA antagonist from human vasopressin 1a receptor expressed in HEK293-EBNA cells; assay type: cell-based
[6] = Solubility in saline; assay type: physicochemical
[7] = target: T1, Oxytocin receptor; test: biochemical; assay type: cell-based, HEK293-EBNA
[8] = target: Vasopressin V2 receptor (Homo sapiens, UniProt P30518); test: Displacement of [125I]LVA antagonist from human vasopressin 2 receptor expressed in HEK293-EBNA cells; assay type: cell-based
[9] = species on record: Homo sapiens; test: Selectivity for human vasopressin V1a receptor over human oxytocin receptor
[10] = Dissociation constant of the compound; assay type: physicochemical
[11] = system: Liver microsomes; test: Stability of compound in presence of human liver microsomes; assay type: ADME, Microsome
In short: (§1)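 Liver microsomes (human or rat) at final […] in 0.1 M phosphate pH 7.4 with compound at final 40 µM (1% DMSO), preincubated at 37 °C; reaction started with 1 mM NADPH; stopped with cold acetonitrile at 0, 20 and 60 min.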

[12] = target: Cytochrome P450 2C9 (Homo sapiens, UniProt P11712); test: Inhibitory activity against cytochrome P450 2C9 isoform
[13] = Stability of compound in presence of rat liver microsomes; assay type: ADME; in short: as §1
[14] = target: Cytochrome P450 2C19 (Homo sapiens, UniProt P33261); test: Inhibitory activity against cytochrome P450 2C19 isoform; assay type: ADME
In short: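 Baculovirus/insect-cell-expressed CYP isoforms are incubated with a specific fluorogenic substrate and several compound concentrations in 1% DMSO. Fluorescence of the product after a defined reaction time gives % inhibition at each concentration and the IC50.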

[15] = target: T3, Oxytocin receptor (Rattus norvegicus) (UniProt P70536); test: Inhibition of oxytocin-induced uterine contractions in nonpregnant rats administered at 30 mg/kg, po; assay type: functional, organism-based; parameters: dose 30 mg/kg
T3 sequence (whole entry): T2 sequence (P70536 whole entry)
In short: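 Anaesthetized nonpregnant rats dosed orally by esophagus cannulation with a solution in NP3S, PEG/saline or saline. Uterine intraluminal pressure AUC is read versus vehicle. The value is the maximum inhibition within a 3 h interval after OT administration.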

[16] = target: T3, Oxytocin receptor (Rattus norvegicus); test: Inhibition of oxytocin-induced uterine contractions in nonpregnant rats administered at 10 mg/kg, iv; assay type: functional, organism-based; parameters: dose 10 mg/kg
In short: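 Anaesthetized nonpregnant rats; compound given as a solution by iv infusion in NP3S, PEG/saline or saline. Uterine intraluminal pressure AUC is read relative to the third OT injection. Inhibition is taken versus vehicle values at 5 min after OT administration.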

[17] = system: Rattus norvegicus; test: Inhibition of spontaneous uterine contraction in late-term pregnant rats at 30 mg/kg, po
[18] = Inhibitory activity against cytochrome P450; assay type: ADME
In short: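 Baculovirus/insect-cell expressed CYP isoforms incubated with compound at several concentrations in 1% DMSO plus isoform-specific fluorogenic substrate; fluorescence after a fixed reaction time used to compute % inhibition and IC50.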

[19] = target: T3, Oxytocin receptor (Rattus norvegicus); test: In vivo efficacy against oxytocin-induced uterine contractions in nonpregnant rats administered iv; assay type: functional, organism-based
In short: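 Anaesthetized nonpregnant rats; compound given as a solution by iv infusion in NP3S, PEG/saline or saline. Contractions read as AUC of intraluminal uterine pressure over 35 min, relative to the third OT injection, and expressed as % inhibition versus a vehicle group. ED50 is taken from a dose-response curve of peak inhibition values.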

Chain of Vasopressin V1a receptor (P37288 whole entry): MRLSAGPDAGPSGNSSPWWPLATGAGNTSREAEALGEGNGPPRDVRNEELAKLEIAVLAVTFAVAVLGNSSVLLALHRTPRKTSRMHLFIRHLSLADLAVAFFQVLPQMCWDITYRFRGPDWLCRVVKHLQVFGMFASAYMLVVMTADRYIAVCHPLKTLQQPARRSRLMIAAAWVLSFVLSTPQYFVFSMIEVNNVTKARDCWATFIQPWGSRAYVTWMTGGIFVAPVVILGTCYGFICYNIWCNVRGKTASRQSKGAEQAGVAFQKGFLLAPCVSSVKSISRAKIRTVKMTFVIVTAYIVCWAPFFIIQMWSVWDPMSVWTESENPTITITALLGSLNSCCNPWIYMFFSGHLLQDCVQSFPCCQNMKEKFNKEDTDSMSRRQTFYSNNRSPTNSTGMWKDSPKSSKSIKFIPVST
Chain of Cytochrome P450 2C19 (P33261 whole entry, canonical isoform): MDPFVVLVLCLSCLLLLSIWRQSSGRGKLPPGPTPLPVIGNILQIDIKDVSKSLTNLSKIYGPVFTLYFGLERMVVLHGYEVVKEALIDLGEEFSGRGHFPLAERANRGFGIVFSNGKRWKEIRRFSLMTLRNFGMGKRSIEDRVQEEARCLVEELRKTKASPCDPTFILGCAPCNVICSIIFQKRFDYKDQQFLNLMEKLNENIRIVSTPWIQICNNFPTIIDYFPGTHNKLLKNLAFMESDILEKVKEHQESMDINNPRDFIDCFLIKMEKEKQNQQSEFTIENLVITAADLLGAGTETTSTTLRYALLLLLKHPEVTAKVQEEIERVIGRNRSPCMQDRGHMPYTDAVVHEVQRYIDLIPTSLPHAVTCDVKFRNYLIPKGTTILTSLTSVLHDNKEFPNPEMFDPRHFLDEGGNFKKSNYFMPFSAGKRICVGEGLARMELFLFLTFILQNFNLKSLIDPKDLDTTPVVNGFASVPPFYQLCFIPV
Chain of Vasopressin V2 receptor (P30518 whole entry): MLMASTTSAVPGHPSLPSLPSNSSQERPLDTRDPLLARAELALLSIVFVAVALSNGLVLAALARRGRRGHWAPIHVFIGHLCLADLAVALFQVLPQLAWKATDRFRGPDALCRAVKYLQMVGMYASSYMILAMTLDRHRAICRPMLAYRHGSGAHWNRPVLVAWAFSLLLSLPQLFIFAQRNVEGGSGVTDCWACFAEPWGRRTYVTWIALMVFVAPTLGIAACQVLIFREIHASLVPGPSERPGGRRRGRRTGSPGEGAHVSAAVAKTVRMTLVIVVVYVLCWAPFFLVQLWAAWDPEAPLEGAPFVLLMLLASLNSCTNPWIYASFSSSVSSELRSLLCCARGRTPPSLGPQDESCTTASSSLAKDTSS
Chain of Cytochrome P450 2C9 (P11712 whole entry, canonical isoform): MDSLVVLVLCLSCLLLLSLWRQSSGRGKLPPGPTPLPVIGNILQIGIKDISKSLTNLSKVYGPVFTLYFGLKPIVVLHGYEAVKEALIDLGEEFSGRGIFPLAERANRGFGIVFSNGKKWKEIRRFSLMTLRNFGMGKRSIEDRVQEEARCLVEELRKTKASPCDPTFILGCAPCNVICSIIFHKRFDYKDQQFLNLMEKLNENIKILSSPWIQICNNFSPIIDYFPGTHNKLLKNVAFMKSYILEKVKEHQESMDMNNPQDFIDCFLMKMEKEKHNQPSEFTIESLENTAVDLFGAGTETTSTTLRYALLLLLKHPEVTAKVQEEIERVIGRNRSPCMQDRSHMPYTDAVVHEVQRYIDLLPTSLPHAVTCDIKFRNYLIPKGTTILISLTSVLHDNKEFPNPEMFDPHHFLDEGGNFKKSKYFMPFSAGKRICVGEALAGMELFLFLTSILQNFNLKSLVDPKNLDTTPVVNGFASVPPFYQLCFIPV

| SMILES | bioavailability [1] | IC50 [2] | Ki [3] | solubility [4] | Ki [5] | solubility [6] | Ki [7] | Ki [8] | Ratio Ki [9] | pKa [10] | MET [11] | IC50 [12] | metabolised [13] | IC50 [14] | inhibition [15] | inhibition [16] | inhibition in vivo at 30 mg/kg [17] | IC50 [18] | ED50 [19] |
| --- | --- | --- | --- | --- | --- | --- | --- | --- | --- | --- | --- | --- | --- | --- | --- | --- | --- | --- | --- |
| CCOc1ccc(S(=O)(=O)N(CC(=O)NN=C2C(=O)Nc3ccccc32)c2ccc(C)cc2)cc1 | 6% | 0.03 µM | 0.025 µM | < 1 µg/mL | 1.41 µM | < 1 µg/mL | 0.014 µM | 2.5 µM |  |  |  |  |  |  |  |  |  |  |  |
| CCOc1ccc(S(=O)(=O)N(CC(=O)N/N=C2\C(=O)Nc3ccncc32)c2ccc(Cl)cc2)cc1 |  |  |  |  | 3.61 µM |  | 0.064 µM |  | 56 | 4.4 |  |  |  |  |  |  |  |  |  |
| O=C(CN(c1ccc(Cl)cc1)S(=O)(=O)c1ccc(CCCO)cc1)N/N=C1\C(=O)Nc2ccccc21 |  | 0.032 µM |  | < 1 µg/mL | 0.615 µM | < 1 µg/mL | 0.0041 µM |  | 150 |  | 34% | 0.345 µM | 31% | 0.05 µM |  |  |  |  |  |
| CN(C)CCCNC(=O)CCc1ccc(S(=O)(=O)N(CC(=O)N/N=C2\C(=O)Nc3ccccc32)c2ccc(Cl)cc2)cc1 |  |  | 0.00067 µM |  | 0.042 µM |  | 0.00065 µM |  | 65 |  | 18% |  | 0% |  | 35% | 72% | 29.3% | > 1 µM | 1.4 mg/kg |
